Results of several laboratories.
Protocols differ between the studies behind these lines.
Target: Serine/threonine-protein kinase Nek1 (NEK1, Homo sapiens, UniProt Q96PY6)
Sequence (Q96PY6 1-1258, as in one of the studies): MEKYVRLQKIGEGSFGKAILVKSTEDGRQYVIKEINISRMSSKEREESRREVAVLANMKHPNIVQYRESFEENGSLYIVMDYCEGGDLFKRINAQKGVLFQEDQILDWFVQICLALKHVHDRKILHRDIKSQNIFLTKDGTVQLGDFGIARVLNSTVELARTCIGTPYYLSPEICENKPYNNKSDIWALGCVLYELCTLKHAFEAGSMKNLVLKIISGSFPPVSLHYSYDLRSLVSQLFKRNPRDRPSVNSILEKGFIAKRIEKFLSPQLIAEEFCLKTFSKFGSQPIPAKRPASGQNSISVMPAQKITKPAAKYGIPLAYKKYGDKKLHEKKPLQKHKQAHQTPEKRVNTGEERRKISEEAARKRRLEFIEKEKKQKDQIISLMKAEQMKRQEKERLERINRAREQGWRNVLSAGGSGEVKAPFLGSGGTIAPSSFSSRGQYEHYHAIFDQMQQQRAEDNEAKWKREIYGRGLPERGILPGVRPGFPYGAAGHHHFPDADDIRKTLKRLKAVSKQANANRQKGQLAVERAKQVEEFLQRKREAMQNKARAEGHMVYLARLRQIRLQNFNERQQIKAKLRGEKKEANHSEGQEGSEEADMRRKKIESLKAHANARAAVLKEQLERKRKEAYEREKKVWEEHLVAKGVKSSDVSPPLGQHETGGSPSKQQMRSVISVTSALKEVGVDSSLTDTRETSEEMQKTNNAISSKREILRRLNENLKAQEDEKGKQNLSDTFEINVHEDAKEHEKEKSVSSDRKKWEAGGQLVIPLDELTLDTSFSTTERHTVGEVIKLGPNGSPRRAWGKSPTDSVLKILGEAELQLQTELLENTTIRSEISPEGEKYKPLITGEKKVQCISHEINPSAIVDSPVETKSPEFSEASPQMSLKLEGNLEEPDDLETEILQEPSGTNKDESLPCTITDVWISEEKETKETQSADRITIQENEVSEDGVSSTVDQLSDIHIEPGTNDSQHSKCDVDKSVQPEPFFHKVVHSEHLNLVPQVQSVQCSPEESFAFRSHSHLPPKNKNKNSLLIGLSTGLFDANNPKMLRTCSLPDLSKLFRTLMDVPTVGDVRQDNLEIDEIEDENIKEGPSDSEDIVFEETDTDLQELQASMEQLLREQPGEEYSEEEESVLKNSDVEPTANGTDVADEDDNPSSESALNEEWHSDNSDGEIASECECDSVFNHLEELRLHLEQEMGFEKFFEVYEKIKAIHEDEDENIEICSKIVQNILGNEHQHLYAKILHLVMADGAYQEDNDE

`C[C@@H]1CCN(c2nccc(-c3cnn4ncccc34)n2)C1` gave a remaining binding of 100% (binding; 1 µM).
For `O=C(NCCCN1CCOCC1)c1ccc(Nc2nccc(-c3cc4ccccc4s3)n2)cc1`, the remaining binding was 72% (binding; competition with immobilised ligand; 1 µM).
`FC(F)(F)Oc1cccc(-c2cnc3ccc(-c4ccncc4)nn23)c1` gave a remaining binding of 78% (cell-free assay; competition with immobilised ligand; 5 µM).
The remaining binding of `O=C(O)c1cc(-c2ccc(C3CCNCC3)cc2)c2ccc(-c3ccc(C(F)(F)F)cc3)cc2c1` is reported as 100% (cell-free assay; competition with immobilised ligand; 1 µM).
`C[C@@H](c1ccc(-n2cnc3c(N)ncnc32)cc1)N1CCc2nn(C)c(Cc3ccccc3)c2C1=O` gave a remaining binding of 87% (binding; competition with immobilised ligand; 0.1 µM).
With `CN(C)c1nccc(-c2cnc3ncccn23)n1` the remaining binding was 100% (binding; 1 µM).
`O=C(Nc1c[nH]nc1C(=O)NC1CCNCC1)c1cc(F)cc(F)c1` has a remaining binding of 100% (binding; competition with immobilised ligand; 1 µM).
The remaining binding of `N[C@@H]1CCN(c2nccc(-c3cnn4ncccc34)n2)C1` is reported as 100% (binding; 1 µM).
`O=C(NCCCN1CCOCC1)c1ccc(Nc2ncc(Cl)c(-c3ccc(Cl)s3)n2)cc1` gave a remaining binding of 76% (binding; competition with immobilised ligand; 1 µM).
`CN(C)C(=O)Cn1cc(-c2nc([C@@](C)(c3ccc(-c4cnc(N)nc4)cc3)C3CC3)no2)cn1` gave a remaining binding of 100% (cell-free assay; competition with immobilised ligand; 1 µM).
With `O=C(c1ccc(Nc2ncc(Cl)c(-c3ccc(Cl)s3)n2)cc1)N1CCC(N2CCCC2)CC1` the remaining binding was 23% (binding; competition with immobilised ligand; 1 µM).
`CCN1CCN(Cc2ccc(C(=O)Nc3ccc(C)c(Oc4ccc5c(c4)CC(=O)N5)c3)cc2C(F)(F)F)CC1` gave a remaining binding of 100% (binding; competition with immobilised ligand; 1 µM).
The remaining binding of `Cn1cc(Cl)c2c(Oc3c(F)cc(Nc4cc(Cl)nc(N)n4)cc3F)ccnc21` is reported as 100% (cell-free assay; competition with immobilised ligand; 0.1 µM).
With `COc1cnc(Nc2cccc(S(N)(=O)=O)c2)nc1N1CCN(c2ccccc2)CC1` the remaining binding was 92% (binding; competition with immobilised ligand; 1 µM).
`Cc1cnn2ncc(-c3ccnc(N(C)C)n3)c2c1` gave a remaining binding of 100% (binding; 1 µM).
With `NS(=O)(=O)c1cc(NC(=O)C2(c3ccccc3Cl)CC2)ccc1Oc1cccc(Cl)c1` the remaining binding was 100% (cell-free assay; competition with immobilised ligand; 1 µM).
The remaining binding of `CN(C)c1nccc(-c2cnn3ncccc23)n1` is reported as 88% (binding; 1 µM).
`COc1cnc(Nc2cccc(S(N)(=O)=O)c2)nc1N1CCN(c2ccccc2)C(=O)C1` gave a remaining binding of 100% (binding; competition with immobilised ligand; 1 µM).
`CNC(=O)Nc1ccc2c(c1)CC[C@@]21OC(=O)N(CC(=O)N(Cc2ccc(F)cc2)[C@@H](C)C(F)(F)F)C1=O` gave a remaining binding of 100% (cell-free assay; competition with immobilised ligand; 1 µM).
The remaining binding of `F[C@@H]1CCN(c2nccc(-c3cnn4ncccc34)n2)C1` is reported as 100% (binding; 1 µM).
For `C=CC(=O)N1CCC(C(=O)NCC(=O)N2CCN(c3nc(-c4cnc(N)nc4C(F)F)nc(N4CCOCC4)n3)CC2)CC1`, the remaining binding was 96% (binding; competition with immobilised ligand; 1 µM).
For `Nc1cnc(N2CCc3cc(S(=O)(=O)Nc4c(F)cc(Cl)cc4F)cc(N4CCCC4=O)c32)nc1`, the remaining binding was 46% (binding; competition with immobilised ligand; 1 µM).
